Assay results taken from ChEMBL document CHEMBL4257443, “The discovery of a potent Nav1.3 inhibitor with good oral pharmacokinetics” (Medchemcomm, 2017).
Values after ≈ are worked out from the molar mass of the structure shown. Active and inactive are the calls of the source. The rule behind the calls is not given here.

Tests used:
[1] = biological target: T1, Sodium channel protein type 3 subunit alpha (Homo sapiens, UniProt Q9NY46); assay: Inhibition of human NaV1.3 expressed in HEK cells by electrophysiological method; type: cell-based
[2] = biological target: Sodium channel protein type 1 subunit alpha (Homo sapiens, UniProt P35498); assay: Inhibition of human NaV1.1
[3] = biological target: Sodium channel protein type 2 subunit alpha (Homo sapiens, UniProt Q99250); assay: Inhibition of human NaV1.2
[4] = biological target: Sodium channel protein type 5 subunit alpha (Homo sapiens, UniProt Q14524); assay: Inhibition of human NaV1.5
[5] = biological target: Sodium channel protein type 8 subunit alpha (Homo sapiens, UniProt Q9UQD0); assay: Inhibition of human NaV1.6
[6] = biological target: Sodium channel protein type 9 subunit alpha (Homo sapiens, UniProt Q15858); assay: Inhibition of human NaV1.7
[7] = biological target: Sodium channel protein type 10 subunit alpha (Homo sapiens, UniProt Q9Y5Y9); assay: Inhibition of human NaV1.8
[8] = Clearance in human liver microsomes; type: ADME, microsome; details: read-out: CLH
CYP2C9 = CYP2C9 (Homo sapiens, UniProt P11712); assay: Inhibition of CYP2C9 (unknown origin) at 3 uM by high throughput assay relative to control; type: ADME
[9] = Aqueous solubility of compound; type: physicochemical; details: buffer
MDR1 = assay: Efflux ratio of permeability across basolateral to apical over apical to basolateral side in RRCK cells expressing MDR1; type: ADME, cell-based, Canis lupus familiaris, MDCKII-LE; details: dog, MDCK-MDR1
[10] = Lipophilicity, log D of the compound; type: physicochemical; details: octanol/water
CYP3A4 = CYP3A4 (Homo sapiens, UniProt P08684); assay: Inhibition of CYP3A4 (unknown origin) at 3 uM by high throughput assay relative to control; type: ADME
[11] = Dissociation constant, pKa of compound; type: physicochemical
[12] = Clearance in rat; type: ADME, organism-based; details: in vivo
[13] = Volume of distribution in rat; type: ADME, organism-based; details: in vivo
[14] = Oral bioavailability in rat; type: ADME, organism-based; details: in vivo
[15] = biological target: Voltage-gated inwardly rectifying potassium channel KCNH2 (Homo sapiens, UniProt Q12809); assay: Inhibition of human ERG
[16] = Protein binding in human plasma by equilibrium dialysis method; type: ADME, cell-free; details: read-out: PPB (converted)
Method in brief: (§1)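 Plasma protein binding measured by equilibrium dialysis.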

[17] = Protein binding in rat plasma by equilibrium dialysis method; type: ADME, cell-free; details: read-out: PPB (converted); method in brief: as §1
[18] = Protein binding in dog plasma; type: ADME, cell-free, Canis lupus familiaris; details: read-out: PPB
[19] = Ratio of drug level in rat at 100 mg/kg, po to IC50 for rat NaV1.3; type: ADME, organism-based; details: in vivo
Rattus norvegicus [20] = assay: Toxicity in rat assessed as decrease in heart rate at 100 to 500 mg/kg, po; type: organism-based; details: in vivo
Rattus norvegicus [21] = assay: Toxicity in rat assessed as increase in blood pressure at 100 to 500 mg/kg, po; type: organism-based; details: in vivo
Rattus norvegicus [22] = assay: Toxicity in rat assessed as decrease in core body temperature at 100 to 500 mg/kg, po; type: organism-based; details: in vivo
[23] = Ratio of drug level in cynomolgus monkey treated with (2-(4-(3-chloro-4-(trifluoromethoxy)benzylcarbamoyl)-2-fluorophenylsulfonylimino)thiazol-3(2H)-yl)methyl dihydrogen phosphate at 30 mg/kg to IC50 for cynomolgus monkey NaV1.3; type: ADME, organism-based, Macaca fascicularis; details: in vivo
Tibial nerve [24] = assay: Effect on heat evoked afferent firing in rat skin-tibial nerve at 0.01 to 1 uM; type: functional, tissue-based
Method in brief: (§2)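 Compound was applied to the isolated skin-tibial nerve preparation at 0.01, 0.03, 0.1, 0.3 and 1 µM. Heat-evoked afferent firing and ongoing nerve activity were recorded.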

Tibial nerve [25] = assay: Effect on ongoing nerve activity in rat skin-tibial nerve at 0.01 to 1 uM; type: functional, tissue-based; method in brief: as §2
[26] = Ratio of drug level in tibial nerve transection surgery model of rat treated with (2-(4-(3-chloro-4-(trifluoromethoxy)benzylcarbamoyl)-2-fluorophenylsulfonylimino)thiazol-3(2H)-yl)methyl dihydrogen phosphate at 3 to 10 mg/kg administered as iv bolus dose to IC50 for rat NaV1.3; type: ADME, organism-based; details: in vivo
[27] = biological target: T1, Sodium channel protein type 3 subunit alpha; assay: Inhibition of NaV1.3 (unknown origin) expressed in HEK293 cells by CC2-DMPE/DiSBAC2(3) dye-based FRET assay; type: cell-based
Rattus norvegicus [28] = assay: Antipain activity in tibial nerve transection surgery model of rat assessed as reduction of noxious pinch evoked activity at 9 to 18 mg/kg administered as iv bolus dose measured every 15 mins for 30 mins; type: functional, organism-based
Method in brief: (§3)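 Rats given tibial nerve transection 2 to 3 weeks before recording. Anaesthesia with isoflurane (5% in O2) in a stereotaxic frame, body temperature held at 37 °C, and laminectomy to expose spinal segments L4-5. After stable baseline responses, compound given as IV bolus; evoked activity assessed every 15 min for up to 30 min per dose. Randomised, blinded dosing. Dry blood spots taken for plasma exposure.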

Rattus norvegicus [29] = assay: Antipain activity in tibial nerve transection surgery model of rat assessed as reduction of innocuous brush evoked activity at 9 to 18 mg/kg administered as iv bolus dose measured every 15 mins for 30 mins; type: functional, organism-based; method in brief: as §3
Rattus norvegicus [30] = assay: Antipain activity in tibial nerve transection surgery model of rat assessed as reduction of mechanical punctate stimuli evoked activity at 9 to 18 mg/kg administered as iv bolus dose measured every 15 mins for 30 mins; type: functional, organism-based; method in brief: as §3
Rattus norvegicus [31] = assay: Antipain activity in tibial nerve transection surgery model of rat assessed as reduction of heat evoked activity at 9 to 18 mg/kg administered as iv bolus dose measured every 15 mins for 30 mins; type: functional, organism-based; method in brief: as §3

T1 sequence (Q9NY46 whole entry): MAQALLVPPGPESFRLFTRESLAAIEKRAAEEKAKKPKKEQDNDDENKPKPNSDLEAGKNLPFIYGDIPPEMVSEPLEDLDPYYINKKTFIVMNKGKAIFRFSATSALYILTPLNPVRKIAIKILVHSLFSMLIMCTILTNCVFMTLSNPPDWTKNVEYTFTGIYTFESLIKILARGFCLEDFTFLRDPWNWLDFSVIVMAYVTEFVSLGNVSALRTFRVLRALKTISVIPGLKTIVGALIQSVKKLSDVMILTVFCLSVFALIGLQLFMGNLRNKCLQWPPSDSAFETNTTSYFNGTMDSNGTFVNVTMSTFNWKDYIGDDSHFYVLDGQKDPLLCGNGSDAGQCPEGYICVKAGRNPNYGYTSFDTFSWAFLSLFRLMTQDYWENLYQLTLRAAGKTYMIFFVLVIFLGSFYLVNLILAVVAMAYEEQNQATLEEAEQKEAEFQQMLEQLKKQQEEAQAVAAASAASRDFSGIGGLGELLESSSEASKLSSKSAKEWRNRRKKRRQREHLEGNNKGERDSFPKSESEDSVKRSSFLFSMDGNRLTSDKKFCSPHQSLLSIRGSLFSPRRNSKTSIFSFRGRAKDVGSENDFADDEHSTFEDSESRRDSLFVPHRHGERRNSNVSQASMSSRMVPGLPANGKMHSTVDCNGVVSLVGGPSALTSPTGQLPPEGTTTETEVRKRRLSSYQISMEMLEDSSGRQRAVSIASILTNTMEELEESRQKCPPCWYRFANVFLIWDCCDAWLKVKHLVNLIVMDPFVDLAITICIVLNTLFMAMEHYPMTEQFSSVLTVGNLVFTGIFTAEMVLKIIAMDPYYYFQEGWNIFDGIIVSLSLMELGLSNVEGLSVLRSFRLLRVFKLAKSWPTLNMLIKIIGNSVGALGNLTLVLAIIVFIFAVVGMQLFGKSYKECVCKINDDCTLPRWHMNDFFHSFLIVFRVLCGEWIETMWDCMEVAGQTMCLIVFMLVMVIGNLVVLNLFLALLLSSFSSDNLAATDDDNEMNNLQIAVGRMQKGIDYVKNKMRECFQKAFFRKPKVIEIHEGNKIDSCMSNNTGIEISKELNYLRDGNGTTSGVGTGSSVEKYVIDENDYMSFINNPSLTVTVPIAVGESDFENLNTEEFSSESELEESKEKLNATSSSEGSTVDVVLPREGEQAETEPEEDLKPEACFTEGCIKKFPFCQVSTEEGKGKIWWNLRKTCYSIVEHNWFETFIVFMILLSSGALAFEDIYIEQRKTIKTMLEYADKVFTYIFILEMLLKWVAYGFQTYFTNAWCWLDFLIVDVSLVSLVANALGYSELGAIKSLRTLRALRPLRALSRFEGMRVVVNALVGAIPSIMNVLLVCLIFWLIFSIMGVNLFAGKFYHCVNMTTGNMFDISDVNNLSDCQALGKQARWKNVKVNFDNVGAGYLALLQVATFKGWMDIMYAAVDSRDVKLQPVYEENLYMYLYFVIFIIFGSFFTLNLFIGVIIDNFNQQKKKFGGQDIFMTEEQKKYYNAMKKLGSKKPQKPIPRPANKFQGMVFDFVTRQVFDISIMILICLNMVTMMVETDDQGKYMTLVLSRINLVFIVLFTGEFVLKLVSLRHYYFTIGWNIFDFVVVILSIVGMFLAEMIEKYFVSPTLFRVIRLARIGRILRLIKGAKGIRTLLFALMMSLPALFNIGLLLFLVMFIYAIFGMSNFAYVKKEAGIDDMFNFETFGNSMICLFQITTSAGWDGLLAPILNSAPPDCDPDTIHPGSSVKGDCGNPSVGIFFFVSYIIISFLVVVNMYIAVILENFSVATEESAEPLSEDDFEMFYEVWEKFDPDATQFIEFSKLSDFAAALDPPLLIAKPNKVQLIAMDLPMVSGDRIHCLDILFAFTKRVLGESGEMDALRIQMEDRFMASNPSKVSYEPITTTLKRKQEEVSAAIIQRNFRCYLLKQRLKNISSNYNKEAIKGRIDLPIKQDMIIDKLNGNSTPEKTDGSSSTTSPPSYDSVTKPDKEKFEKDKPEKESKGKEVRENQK
Sequence of Voltage-gated inwardly rectifying potassium channel KCNH2 (Q12809 whole entry): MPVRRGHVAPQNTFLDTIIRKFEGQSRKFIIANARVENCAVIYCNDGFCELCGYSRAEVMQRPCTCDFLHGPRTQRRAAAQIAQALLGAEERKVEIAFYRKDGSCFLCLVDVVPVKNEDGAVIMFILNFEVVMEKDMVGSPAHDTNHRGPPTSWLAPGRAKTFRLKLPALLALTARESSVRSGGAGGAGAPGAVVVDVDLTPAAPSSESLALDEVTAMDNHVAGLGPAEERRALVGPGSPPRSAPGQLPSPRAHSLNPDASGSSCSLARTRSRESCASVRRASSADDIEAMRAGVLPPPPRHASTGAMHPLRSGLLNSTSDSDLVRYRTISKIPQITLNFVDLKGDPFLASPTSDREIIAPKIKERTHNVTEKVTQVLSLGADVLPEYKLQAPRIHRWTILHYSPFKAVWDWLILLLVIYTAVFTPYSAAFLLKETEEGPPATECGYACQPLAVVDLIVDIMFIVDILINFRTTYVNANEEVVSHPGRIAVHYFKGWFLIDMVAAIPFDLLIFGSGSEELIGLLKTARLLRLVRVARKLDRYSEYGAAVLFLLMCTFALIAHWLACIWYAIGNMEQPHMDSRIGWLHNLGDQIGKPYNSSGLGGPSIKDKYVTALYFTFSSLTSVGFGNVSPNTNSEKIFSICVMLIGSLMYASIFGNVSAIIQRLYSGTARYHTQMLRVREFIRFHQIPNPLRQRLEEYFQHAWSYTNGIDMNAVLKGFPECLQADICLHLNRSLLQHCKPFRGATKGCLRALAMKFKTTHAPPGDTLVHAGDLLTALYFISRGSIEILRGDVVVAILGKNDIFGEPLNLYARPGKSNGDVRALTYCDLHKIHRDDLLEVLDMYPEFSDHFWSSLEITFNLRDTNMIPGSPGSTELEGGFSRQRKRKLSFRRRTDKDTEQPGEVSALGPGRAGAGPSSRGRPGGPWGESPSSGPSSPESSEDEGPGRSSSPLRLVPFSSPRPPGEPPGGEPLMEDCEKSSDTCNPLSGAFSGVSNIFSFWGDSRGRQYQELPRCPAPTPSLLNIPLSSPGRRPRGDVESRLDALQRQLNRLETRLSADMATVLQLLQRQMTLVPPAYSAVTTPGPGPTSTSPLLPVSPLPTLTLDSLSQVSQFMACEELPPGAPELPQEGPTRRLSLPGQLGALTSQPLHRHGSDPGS
Sequence of Sodium channel protein type 2 subunit alpha (Q99250 whole entry): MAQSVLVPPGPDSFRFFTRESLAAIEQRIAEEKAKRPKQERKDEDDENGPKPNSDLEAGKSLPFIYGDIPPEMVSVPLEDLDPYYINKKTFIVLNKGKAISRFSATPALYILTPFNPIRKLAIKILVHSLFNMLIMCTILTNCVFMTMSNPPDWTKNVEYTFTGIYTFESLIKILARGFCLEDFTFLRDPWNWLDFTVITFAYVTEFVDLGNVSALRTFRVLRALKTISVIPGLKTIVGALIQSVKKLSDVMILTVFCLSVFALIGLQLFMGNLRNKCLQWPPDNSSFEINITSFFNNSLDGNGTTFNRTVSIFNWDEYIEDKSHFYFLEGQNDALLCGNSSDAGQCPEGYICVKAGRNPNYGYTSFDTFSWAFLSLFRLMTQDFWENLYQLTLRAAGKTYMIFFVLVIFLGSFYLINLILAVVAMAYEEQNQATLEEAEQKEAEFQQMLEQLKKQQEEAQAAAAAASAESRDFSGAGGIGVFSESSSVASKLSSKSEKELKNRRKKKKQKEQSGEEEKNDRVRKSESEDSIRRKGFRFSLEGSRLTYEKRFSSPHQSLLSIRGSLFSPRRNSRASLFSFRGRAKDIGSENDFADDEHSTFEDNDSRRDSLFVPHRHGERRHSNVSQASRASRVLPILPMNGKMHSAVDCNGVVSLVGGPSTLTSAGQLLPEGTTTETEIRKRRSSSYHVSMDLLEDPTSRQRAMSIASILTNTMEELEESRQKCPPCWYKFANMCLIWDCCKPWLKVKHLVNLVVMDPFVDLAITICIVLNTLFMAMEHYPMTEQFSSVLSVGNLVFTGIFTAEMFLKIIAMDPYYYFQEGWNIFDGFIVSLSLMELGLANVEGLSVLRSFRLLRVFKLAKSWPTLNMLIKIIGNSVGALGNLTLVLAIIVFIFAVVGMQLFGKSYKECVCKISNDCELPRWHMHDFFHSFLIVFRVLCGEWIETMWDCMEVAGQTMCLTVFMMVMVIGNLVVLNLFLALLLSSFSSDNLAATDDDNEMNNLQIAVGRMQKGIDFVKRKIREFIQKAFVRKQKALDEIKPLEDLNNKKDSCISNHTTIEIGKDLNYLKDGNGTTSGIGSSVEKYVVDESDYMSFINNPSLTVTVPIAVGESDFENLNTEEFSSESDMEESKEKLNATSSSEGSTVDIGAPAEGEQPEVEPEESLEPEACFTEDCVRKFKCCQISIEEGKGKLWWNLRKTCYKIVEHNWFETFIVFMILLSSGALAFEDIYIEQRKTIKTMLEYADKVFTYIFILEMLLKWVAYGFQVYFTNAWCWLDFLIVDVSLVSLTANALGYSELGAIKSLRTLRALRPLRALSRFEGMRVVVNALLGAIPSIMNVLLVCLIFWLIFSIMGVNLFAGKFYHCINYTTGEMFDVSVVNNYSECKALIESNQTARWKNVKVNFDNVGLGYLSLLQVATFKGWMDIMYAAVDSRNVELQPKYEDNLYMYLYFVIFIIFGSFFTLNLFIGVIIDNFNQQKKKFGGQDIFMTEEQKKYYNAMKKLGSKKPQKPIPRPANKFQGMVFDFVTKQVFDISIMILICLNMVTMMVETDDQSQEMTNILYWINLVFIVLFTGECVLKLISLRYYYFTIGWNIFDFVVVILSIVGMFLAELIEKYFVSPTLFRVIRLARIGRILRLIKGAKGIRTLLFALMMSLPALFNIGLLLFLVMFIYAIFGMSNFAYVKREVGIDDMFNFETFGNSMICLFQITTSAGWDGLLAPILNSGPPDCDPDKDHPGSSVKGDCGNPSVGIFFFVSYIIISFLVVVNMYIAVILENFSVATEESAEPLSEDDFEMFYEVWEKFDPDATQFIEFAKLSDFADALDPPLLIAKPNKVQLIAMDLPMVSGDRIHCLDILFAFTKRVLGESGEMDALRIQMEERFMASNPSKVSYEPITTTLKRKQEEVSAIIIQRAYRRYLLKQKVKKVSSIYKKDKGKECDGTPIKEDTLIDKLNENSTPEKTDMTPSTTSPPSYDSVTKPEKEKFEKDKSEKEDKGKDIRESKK

O=C(NCc1ccc(OC(F)(F)F)c(Cl)c1)c1ccc(S(=O)(=O)Nc2ncns2)c(F)c1
IC50 [1]: 13 nM | IC50 [2]: 12 nM | IC50 [3]: 920 nM | IC50 [4]: 4.87 µM | IC50 [5]: 2100 nM | IC50 [6]: 1800 nM | IC50 [7]: 11.3 µM | microsomal CLint [8]: < 8 µL/min/mg | inhibition at 3 µM (CYP2C9): 88% | solubility [9]: 369 µg/mL (≈ 722 µM) | efflux ratio (MDR1): 1 | logD [10]: 2.1 | inhibition at 3 µM (CYP3A4): 88% | pKa [11]: 3.3 | clearance [12]: 4.4 mL/min/kg | Vd [13]: 0.1 L/kg | bioavailability [14]: 4% | IC50 [15]: > 100 µM

O=S(=O)(Nc1nccs1)c1ccc(S(=O)(=O)N2CC[C@H](Oc3c(Cl)cccc3Cl)C2)cc1F
IC50 [1]: 945 nM | logD [10]: 2.6

O=C(NCc1ccc(OC(F)(F)F)c(Cl)c1)c1ccc(S(=O)(=O)Nc2nccs2)c(F)c1
IC50 [1]: 11 nM | IC50 [2]: 20 nM | IC50 [3]: 429 nM | IC50 [4]: 15.8 µM | IC50 [5]: 1050 nM | IC50 [6]: 289 nM | IC50 [7]: 12.4 µM | microsomal CLint [8]: < 8 µL/min/mg | inhibition at 3 µM (CYP2C9): 66% | solubility [9]: 12 µg/mL (≈ 23.5 µM) | efflux ratio (MDR1): 3.5 | logD [10]: 3.3 | inhibition at 3 µM (CYP3A4): 66% | pKa [11]: 6.4 | clearance [12]: 3.9 mL/min/kg | Vd [13]: 1.1 L/kg | bioavailability [14]: 58% | fraction unbound [16]: 0.002 | fraction unbound [17]: 0.002 | fraction unbound [18]: < 0.002 | IC50 [15]: 17.7 µM | Ratio [19]: 12 | Activity (Rattus norvegicus [20]): Toxic | Activity (Rattus norvegicus [21]): Toxic | Activity (Rattus norvegicus [22]): Toxic | Ratio [23]: 62 | Activity (Tibial nerve [24]): inactive | Activity (Tibial nerve [25]): inactive | Ratio [26]: <= 15

O=C(COc1ccc(F)cc1)N1CCc2cc(S(=O)(=O)Nc3nccs3)ccc21
IC50 [1]: 2510 nM | logD [10]: 1.8

O=C(Cc1ccccc1)Nc1ccc(S(=O)(=O)Nc2nccs2)cc1
IC50 [1]: 3790 nM

O=S(=O)(Nc1nccs1)c1ccc(-c2nnc(Cc3ccc(C(F)(F)F)cc3)[nH]2)cc1
IC50 [1]: 124 nM

O=C1[C@@H](N2CC[C@H](c3cc(Cl)cc(Cl)c3)C2)CCN1c1ccc(S(=O)(=O)Nc2nccs2)cc1
IC50 [27]: < 2000 nM

O=C(NCc1ccc(OC(F)(F)F)c(Cl)c1)c1ccc(S(=O)(=O)Nc2nccs2)cc1
IC50 [1]: 20 nM | logD [10]: 3.1

O=S(=O)(NCc1ccc(C(F)(F)F)cc1)c1ccc(S(=O)(=O)Nc2nccs2)cc1
IC50 [1]: 160 nM

O=C(NCc1ccccc1)c1ccc(S(=O)(=O)Nc2nccs2)cc1
IC50 [1]: 4450 nM

O=S(=O)(Nc1nccs1)c1ccc(S(=O)(=O)N2CCC[C@@H]2CNc2ncnc3[nH]ccc23)cc1F
IC50 [1]: > 3000 nM

O=S(=O)(CCc1ccc(C(F)(F)F)cc1)c1ccc(S(=O)(=O)Nc2nccs2)cc1
IC50 [1]: 155 nM

CN(Cc1ccc(OC(F)(F)F)c(Cl)c1)C(=O)c1ccc(S(=O)(=O)Nc2ncns2)c(F)c1
IC50 [1]: 522 nM | logD [10]: 1.3

O=C(NCc1ccc(OC(F)(F)F)c(Cl)c1)c1ccc(S(=O)(=O)Nc2ncc(F)cn2)c(F)c1
IC50 [1]: 993 nM | logD [10]: 2.1

O=S(=O)(Nc1nccs1)c1ccc(S(=O)(=O)N2CCC(c3cccc(C(F)(F)F)n3)CC2)cc1F
IC50 [1]: 1640 nM

CC(C)C[C@H](CN)CC(=O)O
Activity (Rattus norvegicus [28]): Active | Activity (Rattus norvegicus [29]): Active | Activity (Rattus norvegicus [30]): Active | Activity (Rattus norvegicus [31]): Active
